Key:
Jurkat cells = experiment: Proliferation assay, Cell Titer Glo; format: cell-based, human; conditions: 72 h, highest concentrations
In short: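 Jurkat cells at 2 × 10^4 cells/mL were exposed 72 h to compound at final concentrations from 20μM to 600pM. Viability was read by CellTiter-Glo luminescence, and IC50 was fitted by nonlinear regression. Run in triplicate.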

HAP1 cells [1] = experiment: Growth rate inhibition; format: cell-based, human; conditions: for GRmax: HAP1 wild-type, 72 hours
In short: (§1)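 HAP1 WT or CDK7-C312S cells were seeded at 500 cells/well, adhered 24 h, then treated with a dilution series for 72 h. Live cells were identified by a dead-cell stain and Hoechst nuclear segmentation and counted at dosing and at 72 h. Counts were normalised to same-plate DMSO controls to give growth rate inhibition (GR) values. Technical duplicates in biological triplicate.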

cyclin K- CDK12/13 = conditions: HAP1 cells, 6 hours
HAP1 cells [2] = experiment: LIVE/DEAD dye staining in HAP1 cells; format: cell-based, human; conditions: HAP1 WT and CDK7-C312S, 72 hours
In short: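 HAP1 WT and CDK7-C312S cells were plated at 500 cells/well and allowed to adhere 24 h before a dilution series of test compound. Cells were analysed at time of dosing and after 72 h. After a 1 h EdU pulse they were stained with LIVE/DEAD Far Red (1:2000), then fixed with 3.7% formaldehyde for 30 min. Mean dye intensity within Hoechst nuclear masks classified cells as live or dead. Technical duplicates, biological triplicate.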

[3] = tested on: CDK7-C312S expressing HAP1 cells; experiment: Growth rate inhibition; format: cell-based, human; conditions: for GRmax in CDK7-C312S cells: HAP1 CDK7-C312S, 72 hours
In short: as §1

CDK7-cyclin H [4] = experiment: Competitive bioTHZ1 pulldown in HAP1 cells; format: cell-based, human; conditions: for time required for equivalent engagement of CDK7 (>50%): compared with 30 min for YKL-5-124
CDK7 [5] = experiment: KiNativ profiling in Jurkat cells; format: cell-based, human; conditions: 1μM, 6 hours
In short: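 Jurkat cells were treated 6 h with 1μM compound or DMSO, then sonicated in 50 mM HEPES pH 7.5, 150 mM NaCl, 0.1% Triton X-100 with phosphatase inhibitors. Cleared lysate was labelled 10 min with 20 μM desthiobiotin-ATP acyl-nucleotide probe, denatured, alkylated and trypsin-digested for 1 h at 37°C. Probe-labelled peptides were captured on streptavidin and quantified by mass spectrometry as probe-binding block versus DMSO.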

CDK2(T160) = experiment: Western blot of CDK2 T-loop phosphorylation in HAP1 cells; format: cell-based, human; conditions: HAP1 WT, 24 hours, 125 nM to 2 μM YKL-5-124 or 2 μM YKL-5-167
In short: (§2)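 HAP1 WT and CDK7-C312S cells were treated 24 h across a concentration range, or with 2μM over a time course. Cells were lysed 30 min on ice in RIPA (50mM Tris-HCl, 150 mM NaCl, 1% NP-40, 0.5% deoxycholate, 0.1% SDS, pH 7.4) with protease/phosphatase inhibitors and nuclease. Blots were probed for phospho-T161 CDK1, phospho-T160 CDK2 and the total proteins, and detected with infrared-labelled secondaries.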

phospho-CDK1(T161) = experiment: Western blot of CDK1 T-loop phosphorylation in HAP1 cells; format: cell-based, human; conditions: for effect on CDK1 T-loop phosphorylation: HAP1 WT, 24 hours, 125 nM to 2 μM YKL-5-124 or 2 μM YKL-5-167
In short: as §2

HAP1 cells [6] = experiment: Cell cycle analysis; format: cell-based, human; conditions: HAP1 WT, 72 hours
In short: (§3)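 HAP1 WT and CDK7-C312S clones were seeded at 500 cells/well and allowed to adhere 24 h, then given a compound dilution series. Cells were analysed at dosing and after 72 h: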

CDK7-cyclin H [7] = experiment: Competitive bioTHZ1 pulldown in Jurkat cells; format: cell-based, human; conditions: Jurkat cells versus HAP1 cells
CDK7 [8] = format: cell-based, Human; conditions: at 10μM, Hela cells treated 6 hours, wild-type CDK7
In short: (§4)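 HeLa cells stably expressing FLAG-tagged wild-type or C312S CDK7 were treated 6 h with compound or DMSO and lysed. Substrate was 1 μg RPB1 with 25 μM ATP plus 10 μCi 32P-ATP. Read-out was SDS-PAGE and phosphorimaging.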

CDK12/13 = conditions: ref Zhang et al., 2016; Gao et al., 2018; cited from earlier work
CDK12 = experiment: Radioactive in vitro kinase assay at 1 mM ATP; format: biochemical; conditions: ATP 1mM, at the concentrations tested
CDK9/CycT1 = CDK9/CycT1 (Homo sapiens, UniProt P50750); experiment: Adapta Eu kinase assay, Km ATP; format: biochemical; conditions: read-out: IC50 CDK9
Sequence of CDK9/CycT1 (P50750 whole entry): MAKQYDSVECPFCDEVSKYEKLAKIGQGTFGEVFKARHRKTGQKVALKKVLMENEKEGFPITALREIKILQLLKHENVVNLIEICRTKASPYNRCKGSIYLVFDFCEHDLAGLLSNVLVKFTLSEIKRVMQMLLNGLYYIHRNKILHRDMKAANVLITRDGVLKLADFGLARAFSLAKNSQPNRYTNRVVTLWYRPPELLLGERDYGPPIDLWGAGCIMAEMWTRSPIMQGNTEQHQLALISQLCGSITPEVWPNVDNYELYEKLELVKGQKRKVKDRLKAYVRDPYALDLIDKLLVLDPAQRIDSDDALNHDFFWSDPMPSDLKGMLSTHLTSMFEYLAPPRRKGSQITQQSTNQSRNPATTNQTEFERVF
Sequence of CDK9/CycT1 (O60563 whole entry partner): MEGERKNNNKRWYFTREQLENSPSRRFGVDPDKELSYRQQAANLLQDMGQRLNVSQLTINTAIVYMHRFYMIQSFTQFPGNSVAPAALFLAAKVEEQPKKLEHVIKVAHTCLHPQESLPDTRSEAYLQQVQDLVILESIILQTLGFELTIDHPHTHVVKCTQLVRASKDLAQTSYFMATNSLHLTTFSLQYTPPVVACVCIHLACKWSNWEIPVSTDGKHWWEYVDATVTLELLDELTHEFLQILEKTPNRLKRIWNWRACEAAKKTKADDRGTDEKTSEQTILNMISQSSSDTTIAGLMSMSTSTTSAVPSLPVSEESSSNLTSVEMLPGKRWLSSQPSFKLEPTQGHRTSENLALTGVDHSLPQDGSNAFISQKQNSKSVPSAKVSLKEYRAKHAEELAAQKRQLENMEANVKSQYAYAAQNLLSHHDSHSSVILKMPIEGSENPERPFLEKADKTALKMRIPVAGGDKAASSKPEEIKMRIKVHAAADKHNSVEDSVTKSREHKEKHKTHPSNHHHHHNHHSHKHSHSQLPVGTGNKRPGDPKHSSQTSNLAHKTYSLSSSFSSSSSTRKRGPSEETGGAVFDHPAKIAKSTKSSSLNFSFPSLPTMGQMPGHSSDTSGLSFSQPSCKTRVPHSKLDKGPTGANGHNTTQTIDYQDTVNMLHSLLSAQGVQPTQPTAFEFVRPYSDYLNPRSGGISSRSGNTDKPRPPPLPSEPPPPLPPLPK

CDK7 C312S = format: cell-based, Human
In short: as §4

[9] = tested on: HAP1 cells expressing CDK7-C312S; experiment: Cell cycle analysis; format: cell-based, human; conditions: 72 hours
In short: as §3

CDK7 [10] = molecular target: CDK7 (Homo sapiens, UniProt P50613); experiment: Radioactive in vitro kinase assay at 1 mM ATP; format: biochemical; conditions: read-out: IC50 for CDK7; ATP concentration of 1mM
Sequence of CDK7 (Homo sapiens, UniProt P50613) (P50613 2-346): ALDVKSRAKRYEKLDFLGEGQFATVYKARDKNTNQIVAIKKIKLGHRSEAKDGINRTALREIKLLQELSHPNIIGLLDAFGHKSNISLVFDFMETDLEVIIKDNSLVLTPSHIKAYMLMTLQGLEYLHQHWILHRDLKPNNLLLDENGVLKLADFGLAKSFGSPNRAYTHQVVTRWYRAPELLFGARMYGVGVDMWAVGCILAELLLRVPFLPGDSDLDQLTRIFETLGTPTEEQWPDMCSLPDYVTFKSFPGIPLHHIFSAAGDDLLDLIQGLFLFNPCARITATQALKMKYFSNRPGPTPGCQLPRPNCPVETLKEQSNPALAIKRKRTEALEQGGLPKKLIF
Sequence of CDK7 (Homo sapiens, UniProt P50613) (P51946 whole entry partner): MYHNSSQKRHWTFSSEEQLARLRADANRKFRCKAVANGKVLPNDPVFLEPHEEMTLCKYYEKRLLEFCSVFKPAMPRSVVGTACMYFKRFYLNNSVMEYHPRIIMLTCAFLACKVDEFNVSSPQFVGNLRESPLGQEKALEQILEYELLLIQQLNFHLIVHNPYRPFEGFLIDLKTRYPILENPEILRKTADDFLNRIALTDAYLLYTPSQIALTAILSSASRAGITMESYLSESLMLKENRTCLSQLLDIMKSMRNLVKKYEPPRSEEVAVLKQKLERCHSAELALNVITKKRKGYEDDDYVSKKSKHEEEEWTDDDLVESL
Sequence of CDK7 (Homo sapiens, UniProt P50613) (P51948 whole entry partner): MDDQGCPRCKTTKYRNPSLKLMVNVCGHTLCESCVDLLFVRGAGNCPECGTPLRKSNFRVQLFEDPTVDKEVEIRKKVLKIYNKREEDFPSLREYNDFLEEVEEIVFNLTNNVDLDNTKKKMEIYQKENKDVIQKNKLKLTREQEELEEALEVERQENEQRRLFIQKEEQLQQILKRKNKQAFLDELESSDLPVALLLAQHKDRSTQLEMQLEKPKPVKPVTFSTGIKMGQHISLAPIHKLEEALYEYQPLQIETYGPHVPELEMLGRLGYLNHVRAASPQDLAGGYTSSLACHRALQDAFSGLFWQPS

CDK7/CycH/Mat1 = CDK7/CycH/Mat1 (Homo sapiens, UniProt P50613); experiment: Covalent inhibition kinetics, peptide substrate mobility shift assay; format: biochemical
Sequence of CDK7/CycH/Mat1 (P50613 whole entry): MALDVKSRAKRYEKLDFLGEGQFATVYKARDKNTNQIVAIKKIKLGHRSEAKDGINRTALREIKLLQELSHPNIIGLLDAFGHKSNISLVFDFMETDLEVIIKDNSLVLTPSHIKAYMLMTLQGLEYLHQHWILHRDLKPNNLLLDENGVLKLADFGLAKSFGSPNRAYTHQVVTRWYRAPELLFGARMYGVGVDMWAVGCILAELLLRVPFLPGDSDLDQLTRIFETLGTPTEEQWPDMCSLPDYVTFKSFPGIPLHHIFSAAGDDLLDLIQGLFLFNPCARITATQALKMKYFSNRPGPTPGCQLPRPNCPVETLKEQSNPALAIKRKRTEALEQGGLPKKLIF
Sequence of CDK7/CycH/Mat1 (P51946 whole entry partner): as the sequence (P51946 whole entry partner) above
Sequence of CDK7/CycH/Mat1 (P51948 whole entry partner): as the sequence (P51948 whole entry partner) above

CDK13 = conditions: ATP 1mM, at the concentrations tested
WT HAP1 cells = experiment: RNA sequencing, differential expression and Jaccard analysis in HAP1 WT cells; format: cell-based, human; conditions: WT HAP1, 500nM, 24 hr, log2 fold change >1.5
In short: (§5)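 HAP1 WT or CDK7-C312S cells (1×106) were treated 24 h with 500nM or 2μM compound, alone or combined with a 250nM CDK12/13 inhibitor, with DMSO controls. RNA-seq was run in triplicate and genes were called differentially expressed at log2 fold change >1.5. Gene-set overlap between treatments was scored by Jaccard similarity index.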

CDK2/CycA = CDK2/CycA (Homo sapiens, UniProt P24941); experiment: Z'LYTE kinase assay, Km ATP; format: biochemical; conditions: read-out: IC50 CDK2
CDK7-C312S cells = format: cell-based, human; conditions: 500nM, 24 hr
In short: as §5

CDK7/Mat1/CycH = CDK7/Mat1/CycH (Homo sapiens, UniProt P50613); experiment: Adapta Eu fixed time point in vitro kinase assay, Km ATP; format: biochemical
Sequence of CDK7/Mat1/CycH (P50613 whole entry): as the sequence (P50613 whole entry) above
Sequence of CDK7/Mat1/CycH (P51946 whole entry partner): as the sequence (P51946 whole entry partner) above
Sequence of CDK7/Mat1/CycH (P51948 whole entry partner): as the sequence (P51948 whole entry partner) above

[11] = tested on: Pol II CTD S2/S5/S7 phosphorylation; experiment: Western blot of RNA Pol II CTD phosphorylation in HAP1 and Jurkat cells; format: cell-based, human; conditions: up to 2 uM, combination with 250nM THZ531
In short: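 HAP1 WT and CDK7-C312S cells were treated 24 h with compound at the indicated concentrations, alone or with 250nM CDK12/13 inhibitor co-treatment. Lysis was 30 min on ice in RIPA buffer (50mM Tris-HCl, 150 mM NaCl, 1% NP-40, 0.5% deoxycholate, 0.1% SDS, pH 7.4) with protease/phosphatase inhibitors and nuclease. Pol II CTD phospho-serine marks were immunoblotted and detected with infrared-labelled secondary antibodies (1:10,000).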

[12] = tested on: CDK7-cyclin H-MAT1 trimeric complex; experiment: Mass spectrometry analysis of covalent labeling of recombinant CAK complex; format: binding; conditions: recombinant complex incubated 4 hours at 37 °C
In short: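 Recombinant CAK complex (CDK7/cyclin H/MNAT1) was incubated with test compound or DMSO for 4 h at 37 °C and resolved by SDS-PAGE, then analysed by nanoLC/MS. Two unlabeled, non-cysteine CDK7 peptides served for normalization. For CE-MS, treated complex was denatured (0.1% Rapigest final), reduced (10 mM DTT), alkylated (22.5 mM iodoacetamide) and trypsin-digested overnight at 37 °C.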

PARP cleavage = experiment: Western blot for PARP cleavage; format: cell-based, human; conditions: HAP1, all conditions up to 2 μM and 48 hours

## CN(C)C/C=C/C(=O)Nc1ccc(C(=O)Nc2cccc(Nc3ncc(Cl)c(-c4c[nH]c5ccccc45)n3)c2)cc1 [THZ1, reference compound]
Jurkat cells
  maximal inhibition of proliferation: inhibit proliferation to zero
HAP1 cells [1]
  GRmax: negative
Cyclin K- CDK12/13
  effect on pulldown of cyclin K- CDK12/13: bound to both CDK7 and CDK12/13
HAP1 cells [2]
  cell death by LIVE/DEAD dye: induced substantially more cell death than YKL-5-124
[3]
  GRmax in CDK7-C312S cells: unchanged
CDK7-cyclin H [4]; HAP1 cells
  time required for equivalent engagement of CDK7 (>50%): twice as long

## CCC(=O)Nc1ccc(C(=O)Nc2n[nH]c3c2CN(C(=O)N[C@H](CN(C)C)c2ccccc2)C3(C)C)cc1 [YKL-5-167, (S)-N-(2-(dimethylamino)-1-phenylethyl)-6,6-dimethyl-3-(4-propionamidobenzamido)-4,6-dihydropyrrolo[3,4-c]pyrazole-5(1H)-carboxamide]
CDK7 [5]
  CDK7 engagement in KiNativ: only weakly engaged
CDK2(T160)
  effect on CDK2 T-loop phosphorylation: no detectable effect
phospho-CDK1(T161)
  effect on CDK1 T-loop phosphorylation: no detectable effect
HAP1 cells [6]
  effect on cell cycle distribution: no effect on cell cycle distribution
CDK7-cyclin H [7]
  fold higher concentrations required to function as a competitor: 10 fold
CDK7-cyclin H [4]; HAP1 cells
  time required for equivalent engagement of CDK7 (>50%): 6 h
CDK7-cyclin H [4]; relative to YKL-5-124
  fold less effective as a competitor for CDK7-cyclin H: 100 fold
CDK7-cyclin H [4]; washout after 3-hour treatment
  activity as competitor following washout: inactive following washout
CDK7 [8]
  inhibition of phosphorylation of RNA polymerase II substrate: little or no inhibition

## CN(C)C/C=C/C(=O)Nc1ccc(C(=O)N2CCC[C@@H](Nc3ncc(Cl)c(-c4c[nH]c5ccccc45)n3)C2)cc1 [THZ531]
CDK12/13
  times more potent on CDK12/13 than CDK7: approximately 20 times

## C=CC(=O)Nc1ccc(C(=O)Nc2n[nH]c3c2CN(C(=O)N[C@H](CN(C)C)c2ccccc2)C3(C)C)cc1 [YKL-5-124, (S)-3-(4-acrylamidobenzamido)-N-(2-(dimethylammo)-1-phenylethyl)-6,6-dimethyl-4,6-dihydropyrrolo[3,4-c]pyrazole-5(1H)-carboxamide]
Jurkat cells
  maximal inhibition of proliferation (residual, of the original cell count): ≤ 20%
CDK12
  inhibition of CDK12: no inhibition
CDK7 [5]
  CDK7 bound (block of desthiobiotin-ATP probe): more than 65%
phospho-CDK1(T161); HAP1, 2μM
  time to inhibition of T-loop phosphorylation: ≤ 12 h
phospho-CDK1(T161)
  effect on CDK1 T-loop phosphorylation: inhibited CDK1 T-loop phosphorylation
phospho-CDK1(T161); HAP1 and Jurkat cells
  concentration for reduced CDK1/2 activation: exceeding 1 μM
HAP1 cells [1]; HAP1 and Jurkat cells
  concentration at which strong anti-proliferative effects begin: 100 nM
HAP1 cells [1]
  GRmax: zero
Cyclin K- CDK12/13
  effect on pulldown of cyclin K- CDK12/13: no effect
HAP1 cells [6]
  effect on cell cycle distribution: dose-dependent increase in G1 and G2/M phase cells and a corresponding loss of S phase cells
CDK9/CycT1
  IC50: 3.02 µM
HAP1 cells [2]
  cell death by LIVE/DEAD dye: substantially reduced in CDK7-C312S cells
[3]; HAP1, 72 hours
  GR50 fold higher in CDK7-C312S than in wild-type cells: at least 150 fold
[3]
  GRmax in CDK7-C312S cells: too high to be estimated accurately
CDK7 C312S
  inhibitory activity in the in vitro kinase assay with C312S mutant: abolished the inhibitory activity
[9]
  effect on cell cycle distribution in CDK7-C312S cells: cell cycle distribution was not affected
CDK7 [10]
  IC50: 0.0535 µM
CDK7/CycH/Mat1; 1 mM ATP, 2-step inactivation model
  Ki: 0.0019 µM
CDK7/CycH/Mat1; ratio of kinact values
  covalently modifies CDK7 times faster than THZ1: approximately 11 times
CDK13
  inhibition of CDK13: no inhibition
CDK7-cyclin H [4]; 100 nM, 30 min
  reduction of CDK7-cyclin H binding to bioTHZ1: > 50%
CDK7-cyclin H [4]; HAP1 cells, 6 hours
  concentration that blocked pulldown of CDK7-cyclin H: about 30 nM
CDK7-cyclin H [4]; washout after 3-hour treatment
  lowest concentration with engagement of CDK7 three hours after washout: 125 nM
WT HAP1 cells
  number of differentially expressed genes: 1452 genes
CDK2/CycA
  IC50: 1.3 µM
CDK7-C312S cells
  number of differentially expressed genes: 583 genes
CDK7/Mat1/CycH
  selectivity for CDK7 than CDK9 and CDK2: 100 fold
CDK7/Mat1/CycH; read-out: IC50 CDK7/Mat1/CycH, fixed time point, Km ATP
  IC50: 0.0097 µM
[11]
  effect on phosphorylation of S5 and other Pol II CTD serine residues: no effect
[12]
  efficiency of covalent labeling of CDK7: approximately 99%
PARP cleavage
  PARP cleavage / apoptosis: apoptosis was not induced

From article PMC6588464 (Cell chemical biology, 2019)
